Screening results: PubChem BioAssay, Johns Hopkins Ion Channel Center
TRPC4 agonist = opens the mouse TRPC4 cation channel. Q9QUQ5. HEK293 TRPC4beta/mu-opioid, Fluo4 calcium fluorescence; hits give high values. B-score at 10 µM. 310,000 compounds, 0.49% hits. AID 2237;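 active = B-score above 5 SD of library B-scores, and initial fluorescence ratio not above library mean plus 5 SD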;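 also: positive B-score marks a calcium rise read as TRPC4 activation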
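Assay system: HEK293 stable line with TRPC4beta plus mu-opioid receptor; schedule: 45 min room-temperature Fluo4 loading, 110 s read; technique: kinetic Fluo4 calcium fluorescence; evaluation: integrated baseline-normalised fluorescence ratio, converted to per-well B score; controls: buffer (low) and maximal DAMGO (high)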
TRPC4 block = inhibitors of mouse TRPC4 channel. Q9QUQ5. HEK293 TRPC4beta/mu-opioid, DAMGO-evoked Fluo4 calcium flux; hits give low values. B-score at 10 µM. 300,000 compounds, 0.39% hits;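 active = B-score over 3 SD under the library average, no early fluorescence shift, positive overall ratio signal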
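Test system – stable TRPC4beta/mu-opioid receptor HEK293 cells · Probe or stimulus – DAMGO, a submaximal dose followed by a maximal one · Dosing – one concentration per compound · Signal – Fluo4 calcium fluorescence by kinetic imaging, 5 s 1 Hz baseline · Evaluation – per-well B score of integrated baseline-normalized Fluo4 ratio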
TRPC6 act = activators of mouse TRPC6 channel; Q61143; 310,000 compounds, 0.13% hits; B-score at 10 µM; HEK293-TRPC6 membrane potential dye fluorescence; hits give high values;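 active = B-score of the integrated fluorescence ratio above library mean plus 3 SD, and starting fluorescence ratio within library mean plus 5 SD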;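 also: higher score means more depolarization so channel activation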
Target sequence (Q61143 whole entry, looked up): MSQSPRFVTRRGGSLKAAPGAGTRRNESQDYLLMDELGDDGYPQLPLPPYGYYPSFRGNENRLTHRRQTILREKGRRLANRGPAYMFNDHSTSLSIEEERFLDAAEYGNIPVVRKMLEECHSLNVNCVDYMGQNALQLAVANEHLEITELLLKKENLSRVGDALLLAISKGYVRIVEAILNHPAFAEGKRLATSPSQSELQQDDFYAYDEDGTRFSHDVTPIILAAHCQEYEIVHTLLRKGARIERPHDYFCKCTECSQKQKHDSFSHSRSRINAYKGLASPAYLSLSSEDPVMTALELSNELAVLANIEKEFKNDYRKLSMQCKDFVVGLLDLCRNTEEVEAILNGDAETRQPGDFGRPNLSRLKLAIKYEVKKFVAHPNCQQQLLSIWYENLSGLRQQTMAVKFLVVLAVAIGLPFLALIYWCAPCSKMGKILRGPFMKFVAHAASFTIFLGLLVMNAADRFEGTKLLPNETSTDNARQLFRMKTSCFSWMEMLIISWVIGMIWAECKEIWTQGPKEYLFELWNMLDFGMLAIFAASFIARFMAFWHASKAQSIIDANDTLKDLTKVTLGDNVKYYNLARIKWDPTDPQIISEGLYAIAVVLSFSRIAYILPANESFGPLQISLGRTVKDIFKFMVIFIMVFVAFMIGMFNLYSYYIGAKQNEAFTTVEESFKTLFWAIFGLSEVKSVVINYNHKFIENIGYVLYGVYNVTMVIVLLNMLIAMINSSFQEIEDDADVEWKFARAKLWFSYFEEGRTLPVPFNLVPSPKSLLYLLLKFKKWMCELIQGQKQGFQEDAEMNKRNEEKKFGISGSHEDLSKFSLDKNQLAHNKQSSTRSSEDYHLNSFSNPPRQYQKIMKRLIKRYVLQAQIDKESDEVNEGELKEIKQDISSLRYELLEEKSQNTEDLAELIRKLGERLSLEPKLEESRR
TRPC4 potent = TRPC4 (mouse) allosteric potentiation | Q9QUQ5 | HEK293 TRPC4beta/mu-opioid, DAMGO EC20, Fluo-4 Ca2+ flux; hits give high values | B-score at 10 µM | 310,000 compounds, 0.42% hits | AID 2227;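 active = B-score of calcium response area above 5 SD of library B-scores, with initial fluorescence ratio within 5 SD of library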;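 also: B-score of integrated fluorescence ratio over time as area under calcium response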
TRPC6 inhibitor = inhibitors of mouse TRPC6 channel; Q61143; HEK293-TRPC6, membrane potential dye, ACh-evoked depolarization; hits give low values; B-score at 10 µM; 310,000 compounds, 1.1% hits; AID 2553;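 active = B-score under library mean minus 3 SD, initial fluorescence not abnormally high, positive integrated signal ratio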;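 also: B-score derived from integrated fluorescence ratio over the kinetic read; more negative B-score means stronger inhibition of depolarization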
TRPC4 spec 2 = second check of whether TRPC6 inhibitors also affect mouse TRPC4. shares compounds with TRPC6 inhibitor. HEK293 TRPC4/MOR, membrane potential dye fluorescence; channel activated by saturating DAMGO dose. inhibition, % at 10 µM. 920 compounds, 42% hits. AID 2776;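 active = compounds whose fluorescence signal differed from control wells by over 3 SD, either direction, in both duplicate plates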
TRPC4 spec = selectivity of TRPC6 inhibitors: effect on mouse TRPC4; shares compounds with TRPC6 inhibitor; HEK293 TRPC4/mu-opioid, membrane potential fluorescence; activity change, negative = inhibition, % at 10 µM; 920 compounds, 61% hits;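 active = rise or fall in signal beyond 3 SD of buffer-only wells in both replicate plates, either sign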;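 also: integrated kinetic ratio of fluorescence range over baseline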
HEK293 MPD ctr 2-1 = second counter-screen for TRPC6 inhibitors: parental HEK293 cells | shares compounds with TRPC6 inhibitor | parental HEK293 membrane potential dye fluorescence; maximal acetylcholine challenge after compound addition | signal change vs control, % at 10 µM | 920 compounds, 31% hits | AID 2779;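 active = membrane potential signal moving either way by over 3 SD of the maximum-effect control, in both duplicate plates, meaning non-specific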
HEK293 MPD ctr-1 = counter-screen for TRPC6 inhibitors: effect in parental HEK293 cells; shares compounds with TRPC6 inhibitor; parental HEK293 membrane potential dye fluorescence; membrane potential signal change, % at 10 µM; 920 compounds, 60% hits;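 active = membrane potential signal shifting up or down by more than 3 SD of buffer-only wells, on both duplicate plates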
HEK293 MPD ctr-2 = checks TRPC6 modulator effects in parental HEK293 cells; shares compounds with TRPC6 inhibitor; membrane potential dye fluorescence; membrane potential signal change, % at 10 µM; 2,400 compounds, 51% hits;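 active = membrane potential signal moves up or down beyond 5 SD from buffer-only wells, on both duplicate plates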
HEK293 MPD ctr 2-2 = parental HEK293 nonspecific activity of TRPC6 modulators, second screen; shares compounds with TRPC6 inhibitor; membrane potential dye fluorescence; after compound, maximal acetylcholine stimulation; inhibition, % at 10 µM; 2,400 compounds, 14% hits; AID 488926;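 active = membrane potential signal drops by more than 5 SD from the mean control signal, in both duplicate plates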;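 also: plate controls were acetylcholine ECmax control wells for no effect and buffer only wells for full effect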
TRPC4 ctr mod = mouse TRPC4 off-target activity of TRPC6 modulators | shares compounds with TRPC6 inhibitor | HEK293 TRPC4/mu-opioid, membrane potential fluorescence | percent change from control (negative = decrease, positive = increase), % at 10 µM | 2,400 compounds, 69% hits | AID 488927;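 active = membrane potential signal moved up or down beyond 5 SD of buffer control wells, in both duplicate plates, actives on both sides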;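 also: plate controls were assay buffer wells for no effect and DAMGO maximal-effect wells for full effect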
TRPC4 ctr inh 2 = second check of whether TRPC6 modulators also affect mouse TRPC4 | shares compounds with TRPC6 inhibitor | HEK293 TRPC4/mu-opioid, membrane potential dye fluorescence; stimulated with maximal-effect DAMGO | inhibition, % at 10 µM | 2,400 compounds, 55% hits;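 active = drop in membrane potential signal beyond 5 SD of the control wells in both duplicate plates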;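 also: TRPC4 counter screen for TRPC6 hits run under conditions tuned for TRPC6 not TRPC4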
TRPC6 block conf = confirmation of mouse TRPC6 inhibitors; shares compounds with TRPC6 inhibitor; HEK293-TRPC6, membrane potential dye, ACh-evoked depolarization; inhibition, % at 10 µM; 3,300 compounds, 43% hits;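 active = fluorescence ratio falls more than 5 SD below the full-stimulation control mean, in both duplicate runs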;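 also: integrated fluorescence ratio of peak minus minimum over baseline after agonist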
TRPC6 act confirm = mouse TRPC6 activator confirmation | activation, % at 10 µM | 2,800 compounds, 11% hits | shares compounds with TRPC6 inhibitor | HEK293-TRPC6 membrane potential dye fluorescence, FDSS;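 active = ratio signal rise beyond 5 SD above unstimulated control wells' mean, seen in both duplicate runs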;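 also: plate controls were buffer EC0 wells for no effect and acetylcholine ECmax response for full effect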
Active calls of the source: *; i = inactive; . = not tested or not shown. A selection: hits, their analogues and other compounds. The true share with any hit is near 2.3%.

SMILES | TRPC4 agonist | TRPC4 block | TRPC6 act | TRPC4 potent | TRPC6 inhibitor | HEK293 MPD ctr-2 | HEK293 MPD ctr 2-2 | TRPC4 ctr mod | TRPC4 ctr inh 2 | TRPC6 block conf | TRPC6 act confirm | others
Cc1ccn2c(Nc3ccc4c(c3)OCO4)c(-c3ccc(O)cc3)nc2c1 | i | i | i | i | -7.1* | . | . | . | . | i | i | TRPC4 spec 2=i;TRPC4 spec=-14%*;HEK293 MPD ctr 2-1=i;HEK293 MPD ctr-1=-154%*
COc1cc(C2NC(=O)NC3=C2C(=O)OC3)cc(OC)c1OC (stereo unspecified) | i | i | i | i | i | . | . | . | . | . | .
CCCN(CC1CC1)C(=O)CCc1nnc(CCc2c[nH]c3ccccc23)o1 | i | i | i | i | -6.8* | . | . | . | . | i | i | TRPC4 spec 2=i;TRPC4 spec=2.7%*;HEK293 MPD ctr 2-1=i;HEK293 MPD ctr-1=0.9%*
COc1ccc(-c2cc(=O)oc3c(C)c(OCC(=O)NCCCn4ccnc4)ccc23)cc1 | i | i | i | i | i | . | . | . | . | . | .
CCCc1cc(NCCN(C)C)n2c(nc3ccccc32)c1C#N | i | i | i | i | i | . | . | . | . | . | .
C/C(=N\Nc1nc(C)cc(C)n1)c1ccc(N2CCOCC2)cc1 | i | i | i | i | i | . | . | . | . | . | .
Cc1ccc(-n2cccn2)c(CN2CCCC(CNC(=O)c3ccc(F)cc3)C2)c1 (stereo unspecified) | i | i | i | i | i | . | . | . | . | . | .
Cc1ccccc1N(C(=O)c1snc(C(N)=O)c1N)C(C(=O)NCC1CCCO1)c1ccc(N(C)C)cc1 (stereo unspecified) | i | i | i | i | i | . | . | . | . | . | .
CC(=O)c1cccc(NC(=O)NC2CC3CCCC(C2)N3CC(C)C)c1 (stereo unspecified) | i | i | 17* | i | -8.8* | i | i | i | i | 46%* | 110%*
Cn1nc(C(=O)OCc2ccc(Br)cc2F)c2ccccc2c1=O | i | i | i | i | i | . | . | . | . | . | .
C=CCc1cc(C)ccc1OCCOCCN1CCN(C)CC1 | i | i | i | i | i | . | . | . | . | . | .
O=C(COc1ccccc1)NCc1nnc2c3ccccc3c(-c3ccccc3)nn12 | i | i | i | i | i | . | . | . | . | . | .
CCOC(=O)c1ccc2nc(C)c3c(c2c1)OC(C)C3 (stereo unspecified) | i | i | i | i | -5.2* | -112%* | i | -13%* | i | i | i
COc1cc(-c2nc(CN3CCN(C(=O)c4ccco4)CC3)c(C)o2)ccc1F | i | i | 12* | i | -6.3* | i | i | 12%* | i | 62%* | 139%*
Cc1ccc(-n2ncc(C(=O)N3CCN(C(=O)c4ccco4)CC3)c2-n2cccc2)cc1 | i | i | i | i | -5.3* | i | i | 9.0%* | i | 59%* | .
CCCc1cc(=O)n2[nH]c(C)cc2n1 | i | i | i | i | i | . | . | . | . | . | .
O=C(COC(=O)c1ccc(F)c(S(=O)(=O)N2CCOCC2)c1)NCc1ccco1 | i | i | i | i | i | . | . | . | . | . | .
COc1ccc2cc(C(=O)N/N=C/c3sc4ccccc4c3O)ccc2c1 | i | i | 72* | i | i | 138%* | 108%* | 261%* | i | . | 38%*
CCOc1cc(N2CCOCC2)c(OCC)cc1NC(=O)CN1CCN(Cc2ccc3c(c2)OCO3)CC1 | i | i | i | i | i | . | . | . | . | . | .
Clc1ccc2c(N3CCCC3)ccnc2c1 | i | -6* | i | i | -9* | . | . | . | . | 64%* | i | TRPC4 spec 2=76%*;TRPC4 spec=-25%*;HEK293 MPD ctr 2-1=37%*;HEK293 MPD ctr-1=-478%*
O=C(OCCN1CCCCC1)C1(c2ccccc2)CCCC1 | i | i | i | i | -7.4* | . | . | . | . | 83%* | . | TRPC4 spec 2=i;TRPC4 spec=19%*;HEK293 MPD ctr 2-1=21%*;HEK293 MPD ctr-1=16%*
COc1ccc(N2CCN(C(=O)c3ccc4ccccc4n3)CC2)cc1 | i | i | i | i | i | . | . | . | . | . | .
Oc1ccccc1-c1nc(NCc2ccco2)c2ccccc2n1 | i | i | i | i | i | . | . | . | . | . | .
Cc1csc(NC(=O)CCCC(=O)c2ccccc2)n1 | i | i | i | i | i | . | . | . | . | . | .
CC(C)c1ccc(C2/C(=C(/O)c3ccc(F)cc3)C(=O)C(=O)N2CCCN2CCOCC2)cc1 (stereo unspecified) | i | i | i | i | i | . | . | . | . | . | .
O=C(c1ccco1)N1CCN(C(=O)c2ccccc2Oc2ccccc2)CC1 | i | i | i | i | -8.1* | . | . | . | . | 62%* | . | TRPC4 spec 2=i;TRPC4 spec=13%*;HEK293 MPD ctr 2-1=i;HEK293 MPD ctr-1=6.7%*
CCCCN(CC)CCNC(=O)c1cc2c(=O)[nH]c3ccc(C)cc3c2s1 | i | i | i | i | -6.3* | 186%* | i | 35%* | i | 60%* | .
Cc1cccc(NC(=S)NC(C)CCc2ccccc2)c1 (stereo unspecified) | i | i | i | i | i | . | . | . | . | . | .
C=CCNC(=O)c1ccccc1NC(=O)c1ccc(Cl)c(S(=O)(=O)Nc2ccccc2)c1 | i | i | i | i | i | . | . | . | . | . | .
